The test system of data set [1] is J774. The data set is described as follows: Cytotoxicity against mouse macrophage J774 cells at 23 uM after 24 hrs by MTT assay. As to conditions: j774, 24 h. In kind it is cell-based. (In general: Tetrazolium assays rely on reduction of a dye to a coloured formazan, in cell work by metabolically active cells.)
Data set [2] has as its system Plasmodium falciparum. The data set is described as follows: Antimalarial activity against erythrocytic stage multidrug-resistant Plasmodium falciparum Dd2 after 48 hrs by fluorescence spectrophotometer. It counts as functional, organism-based. As to conditions: Dd2, 48 h.
Data set [3] is described as follows: Inhibition of beta-hematine formation after 18 to 24 hrs by ferriprotoporphyrin 9 biomineralization inhibition test. In kind it is functional. In short, it runs like this: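 Haemin chloride (0.5 mg/mL, freshly dissolved in DMSO) was mixed with 10 mg/mL compound solution or solvent in 0.5 M sodium acetate pH 4.4 and incubated 18–24 h at 37 °C. IC₅₀ is the mean of two experiments in triplicate.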

For data set [4], the system named is Plasmodium falciparum. The data set is described as follows: Antimalarial activity against erythrocytic stage chloroquine-sensitive Plasmodium falciparum 3D7 after 48 hrs by fluorescence spectrophotometer. In kind it is functional, organism-based. To be noted: 3D7, 48 h.
Data set [5] deals with HepG2. The data set is described as follows: Cytotoxicity against human HepG2 cells at 23 uM after 24 hrs by MTT assay. To be noted: hepg2, 24 h. In kind it is cell-based.
In data set [6] the test system is HepG2. The data set is described as follows: Cytotoxicity against human HepG2 cells at 37 uM after 24 hrs by MTT assay. It counts as cell-based. As to conditions: hepg2, 24 h. In short, it runs like this:
(§1)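 5 × 10⁴ cells/well were exposed to compound for 24 h. Medium was then removed and MTT (0.4 mg/mL in PBS) added for 1 h. Crystals were dissolved in DMSO and read at 595 nm. % toxicity = (OD control − OD compound)/OD control × 100.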

Another data set relates to Plasmodium berghei. The data set is described as follows: Antimalarial activity against Plasmodium berghei str. ANKA infected in NMRI mouse at 10 mg/kg/day, ip for three days measured on day 4 by Giemsa staining. In kind it is functional. As to conditions: route intraperitoneal. In a few lines: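 NMRI male mice (20 ± 2 g, groups of five) inoculated on day 0 with 2 × 10⁷ RBCs infected with P. berghei ANKA erythrocytic stages. Two hours later, i.p. dosing at 10 mg/kg/day in DMSO, continued days 1–3.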

Data set [7] concerns J774. The data set is described as follows: Cytotoxicity against mouse macrophage J774 cells at 37 uM after 24 hrs by MTT assay. It counts as cell-based. To be noted: j774, 24 h. In a few lines: as §1
Data set [8] deals with HepG2. The data set is described as follows: Cytotoxicity against human HepG2 cells at 19 uM after 24 hrs by MTT assay. It counts as cell-based. As to conditions: hepg2, 24 h. In short, it runs like this: as §1
Data set [9] has as its system J774. The data set is described as follows: Cytotoxicity against mouse macrophage J774 cells at 19 uM after 24 hrs by MTT assay. In kind it is cell-based. As to conditions: j774, 24 h. In a few lines:
as §1

The record followed here is ChEMBL document CHEMBL1811834, “Synthesis and antimalarial activity of new heterocyclic hybrids based on chloroquine and thiazolidinone scaffolds” (Bioorg Med Chem, 2011).

Each structure is given as a SMILES string.

In the case of `O=C1CSC(c2ccc3c(c2)OCO3)N1CCNc1ccnc2cc(Cl)ccc12` (stereo not given), the Activity with J774 [1] is 47.93%; with HepG2 [5] it was 25.53%. Moreover, the IC50 (as a rule, the concentration needed to halve the response being measured) with Plasmodium falciparum [2] worked out at 750 nM; in data set [3] it was 58400 nM; in the data set on Plasmodium falciparum [4] it was 510 nM.

Turning to `Clc1ccc2c(NCc3ccccc3)ccnc2c1`, the IC50 was 330 nM in the data set on Plasmodium falciparum [2], 46500 nM in [3] and 300 nM in the data set on Plasmodium falciparum [4]. Further, the Activity in the data set on HepG2 [6] is on record as 46.58%; with J774 [7] it was 0%. The inhibition in vivo (as a rule, the change of the read-out against control, counted positive when it falls) at 10 mg/kg/day in the data set with Plasmodium berghei stood at 25%.

`CCN(CC)CCCC(C)Nc1ccnc2cc(Cl)ccc12` (stereo not given) [CHLOROQUINE]: the Activity with HepG2 [8] and in the data set on J774 [9] was 0% in each case. The compound further returned an IC50 in data set [3] of 22300 nM. This compound displayed an inhibition in vivo at 10 mg/kg/day in the data set with Plasmodium berghei of 100%.
